Results published in PMC3474356 (Chemistry & biology, 2011).

Columns and labels:
pfNDH2 = pfNDH2 (Plasmodium falciparum, UniProt Q8I302); test: pfNDH2 enzyme activity assay; type: biochemical
hsCYT bc1 = hsCYT bc1 (Homo sapiens, UniProt P00156); test: Cytochrome c reductase activity, human; type: biochemical
Method in brief: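 Mitochondria from HEK293 cells pelleted at 400 g for 10 min, disrupted by N2 cavitation, then debris spin, 10,000 g pellet and 1–2 M sucrose gradient. Mitochondria (40 ug/ml) in 250 mM sucrose, 50 mM KH2PO4, 0.2 mM EDTA, 1 mM NaN3, 2.5 mM KCN with 50 uM cytochrome c. Started with 25 uM decylubiquinol; cytochrome c reduction read at 550 nm over the first 60 s.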

P. falciparum Dd2 strain = test: P. falciparum Dd2 growth inhibition; type: cell-based; conditions: Plasmodium falciparum, DD2, read-out: EC50 growth Dd2
pfDHOD = biological target: T1, pfDHOD (Plasmodium falciparum, UniProt Q08210); test: pfDHOD chromogen; type: biochemical
T1 sequence (Q08210 24-569): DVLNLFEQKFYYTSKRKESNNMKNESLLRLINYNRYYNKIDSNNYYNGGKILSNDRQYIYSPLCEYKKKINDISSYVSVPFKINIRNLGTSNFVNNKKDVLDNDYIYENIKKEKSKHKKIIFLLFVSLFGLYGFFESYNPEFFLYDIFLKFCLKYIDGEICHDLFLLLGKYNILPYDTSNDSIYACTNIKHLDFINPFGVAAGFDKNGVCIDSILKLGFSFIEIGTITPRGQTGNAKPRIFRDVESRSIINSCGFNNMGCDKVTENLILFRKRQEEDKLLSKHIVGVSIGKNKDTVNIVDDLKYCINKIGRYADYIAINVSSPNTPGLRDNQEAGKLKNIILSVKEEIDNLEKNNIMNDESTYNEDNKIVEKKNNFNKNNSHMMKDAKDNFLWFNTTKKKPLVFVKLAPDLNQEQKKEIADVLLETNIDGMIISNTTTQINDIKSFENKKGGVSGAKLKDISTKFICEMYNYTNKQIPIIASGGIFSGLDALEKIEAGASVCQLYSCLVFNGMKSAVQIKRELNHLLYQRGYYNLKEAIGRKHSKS
Method in brief: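 DCIP reduction assay in 384-well format. Test compound in serial dilution; reaction started by adding pfDHOD and run for 10 min at 25 °C. Read-out A600.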

liver stage P. berghei = test: P. berghei liver stage assay in HepG2 cells; type: cell-based; conditions: Plasmodium berghei, HepG2, 45 h, read-out: IC50 liver stage P. berghei
Method in brief: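 Luciferase-expressing P. berghei ANKA sporozoites (4,000, from mosquito salivary glands) infect 12,000 HepG2 cells with or without test compound; final DMSO 0.3%. Parasite growth is read by luciferase luminescence 45 h post-infection. Results are mean ± SD, and experiments were repeated 2-3 times.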

P. falciparum 3D7 strain = test: P. falciparum 3D7 growth inhibition; type: cell-based; conditions: Plasmodium falciparum, 3D7, read-out: EC50 growth 3D7
[1] = test system: Dd2-scDHOD parasite strain; test: Transgenic Dd2-scDHOD growth inhibition; type: cell-based; conditions: Plasmodium falciparum, DD2, read-out: EC50 growth Dd2-scDHOD

## O=C1C(O)=C([C@H]2CC[C@H](c3ccc(Cl)cc3)CC2)C(=O)c2ccccc21 [atovaquone]
pfNDH2
  IC50: > 20000 nM
hsCYT bc1
  IC50: 350 ± 12 nM
P. falciparum Dd2 strain
  EC50: 1 nM
pfDHOD
  IC50: > 20000 nM
Liver stage P. berghei
  IC50: 0.3 nM
P. falciparum 3D7 strain
  EC50: 1 nM
[1]
  EC50: > 5000 nM
